Experimental data reported in ChEMBL document CHEMBL3797189, “Small Molecule Inhibitors of Cyclophilin D To Protect Mitochondrial Function as a Potential Treatment for Acute Pancreatitis” (J Med Chem, 2016).
The source made the active and inactive calls. The calls are words filed in the database; no cut-off is given here.

Key:
Pancreatic acinar cell [1] = test: Inhibition of taurolithocholate acid 3-sulfate-induced necrosis in CD1 mouse pancreatic acinar cells at 10 uM after 30 mins by propidium iodide staining based confocal microscopic analysis; assay type: functional
Procedure, shortened: (§1)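 Freshly isolated murine pancreatic acinar cells were exposed to the pancreatitis toxin taurolithocholate acid 3-sulphate (500 µM) with inhibitor at 0.1, 1.0 and 10 µM or at 1 and 10 µM.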

Pancreatic acinar cell [2] = test: Inhibition of taurolithocholate acid 3-sulfate-induced necrosis in CD1 mouse pancreatic acinar cells at 1 uM after 30 mins by propidium iodide staining based confocal microscopic analysis; assay type: functional; procedure, shortened: as §1
[3] = Cytotoxicity against CD1 mouse pancreatic acinar cells at 10 uM after 30 mins by propidium iodide staining based confocal microscopic analysis; conditions: pancreatic acinar cell, 0.5 h
Procedure, shortened: (§2)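 As a parallel cytotoxicity control, freshly isolated murine pancreatic acinar cells were exposed to compounds alone, without TLCS, at 0.1, 1.0 and 10 µM or at 1 and 10 µM. Necrotic cell death was scored.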

[4] = Cytotoxicity against CD1 mouse pancreatic acinar cells at 1 to 10 uM after 30 mins by propidium iodide staining based confocal microscopic analysis; conditions: pancreatic acinar cell, 0.5 h; procedure, shortened: as §2
[5] = Cytotoxicity against CD1 mouse pancreatic acinar cells at 0.1 to 10 uM after 30 mins by propidium iodide staining based confocal microscopic analysis; conditions: pancreatic acinar cell, 0.5 h; procedure, shortened: as §2
Pancreatic acinar cell [6] = test: Inhibition of taurolithocholate acid 3-sulfate-induced change in mitochondrial membrane potential in CD1 mouse pancreatic acinar cells at 0.1 to 10 uM after 30 mins by tetramethyl rhodamine methyl ester dye based fluorescence analysis; assay type: functional, cell membranes
Pancreatic acinar cell [7] = test: Inhibition of taurolithocholate acid 3-sulfate-induced necrosis in human pancreatic acinar cells at 10 uM after 30 mins by propidium iodide staining based confocal microscopic analysis; assay type: functional
Pancreatic acinar cell [8] = test: Inhibition of taurolithocholate acid 3-sulfate-induced necrosis in CD1 mouse pancreatic acinar cells at 1 to 10 uM after 30 mins by propidium iodide staining based confocal microscopic analysis; assay type: functional; procedure, shortened: as §1

Q: Which inhibition (Pancreatic acinar cell [1]) does the source give for `Nc1ccc(CNC(=O)NCC(=O)N2CCC[C@@H]2c2ccccc2Br)cc1` here?
A: Active

Q: And the inhibition (Pancreatic acinar cell [2])?
A: inactive

Q: And the Activity [3]?
A: Toxic

Q: Which results are given for `CCOC(=O)[C@H](CCSC)NC(=O)NCc1ccc(N)cc1`?
A: inhibition (Pancreatic acinar cell [1]): Active; inhibition (Pancreatic acinar cell [2]): inactive; Activity [4]: Non-toxic

Q: Which results are given for `CSCC[C@H](NC(=O)NCc1ccc(N)cc1)C(=O)N1CCC[C@H]1c1ccccc1SC`?
A: Activity [5]: Non-toxic; inhibition (Pancreatic acinar cell [6]): Active; inhibition (Pancreatic acinar cell [7]): Active; inhibition (Pancreatic acinar cell [8]): Active
